Measurements from ChEMBL document CHEMBL4706745, “Balanced Intersystem Crossing in Iodinated Silicon-Fluoresceins Allows New Class of Red Shifted Theranostic Agents” (ACS Med Chem Lett, 2021).
Active and inactive are the calls of the source. The rule behind the calls is not given here.

Columns and labels:
[1] = Photostability in pH 7.4 PBS buffer at 614/630 nanometer irradiated with 595 nanometer LED light for 2 hrs by measuring fluorescence peak; assay type: physicochemical; conditions: pH 7.4, 2 h
How it was run: (§1)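 Absorption at 614 nm and emission at 630 nm tracked under continuous 595 or 630 nm LED irradiation for 2 h in PBS (pH 7.4, 0.5% DMSO).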

HCT-116 [2] = test: Phototoxicity against human HCT-116 cells assessed as reduction in cell viability irradiated with 595 and 630 nanometer LED light and further incubated for 24 hrs by MTT assay; assay type: functional, cell-based; conditions: dose 0.5-20 µM
How it was run: (§2)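 MTT viability assay. Cells incubated with 0.5–20 μM, then irradiated with a 595 nm (9.83 mW/cm2) or 630 nm (24.3 mW/cm2) LED for 1 or 2 h, followed by 23 or 22 h dark respectively. Light alone and vehicle controls included. Mean ± SD, n = 4.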

[3] = Induction of singlet oxygen generation in pH 7.4 DMSO solution at 614 nanometer assessed as singlet oxygen quantum yield irradiated with 595 nanometer LED light; assay type: functional
[4] = Induction of singlet oxygen generation in DMSO solution using singlet oxygen sensor green assessed as increase in SOSG intensity irradiated with 630 nanometer LED light at 5 uM; assay type: functional
[5] = Induction of singlet oxygen generation in DMSO solution using singlet oxygen sensor green assessed as increase in SOSG intensity irradiated with 595 nanometer LED light at 5 uM; assay type: functional
How it was run: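 5 μM compound with singlet oxygen sensor green (SOSG); increase in SOSG emission monitored during 595 nm LED irradiation (9.83 mW/cm2).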

HCT-116 [6] = test: Induction of ROS generation in human HCT-116 cells at 5 uM incubated for 2 hr by DCFH2-DA staining based confocal microscopic analysis; assay type: cell-based; conditions: hct-116, 2 h
How it was run: (§3)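 Cells loaded with 5 μM compound and the ROS sensor DCFH2-DA; kept dark or irradiated with a 595 nm LED for 2 h, with or without NaN3 as singlet oxygen quencher. Green emission imaged by confocal microscopy. Controls: DMSO 0.5% vehicle and H2O2 (500 μM, 2 h) as positive control.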

MDA-MB-231 [7] = test: Induction of apoptosis in human MDA-MB-231 cells at 5 uM irradiated with 595 +/- 5 nanometer LED light for 2 hrs in presence of NaN3 by annexin V-FITC and PI staining based confocal microscopic analysis; assay type: functional, cell-based
How it was run: (§4)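 Cells treated with 5 μM and either kept dark or irradiated 2 h with a 595 nm LED, with or without NaN3. Annexin V-FITC (early apoptosis) and PI (late apoptosis/necrosis) staining 30 min after PDT, then confocal imaging. DMSO 0.5% vehicle control.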

[8] = Induction of singlet oxygen generation in DMSO/ADMDA solution assessed as decrease in ADMDA absorption irradiated with 630 nanometer LED light at 5 uM; assay type: functional
[9] = Induction of singlet oxygen generation in DMSO/ADMDA solution assessed as decrease in ADMDA absorption irradiated with 595 nanometer LED light at 5 uM; assay type: functional
How it was run: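 5 μM compound mixed with the water-soluble trap ADMDA in oxygen-saturated PBS (pH 7.4, 0.5% DMSO), then LED irradiated (595 nm at 9.83 mW/cm2). Decrease in ADMDA absorption monitored, with the first 40 s kept in the dark.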

[10] = Drug uptake in human HCT-116 cells assessed as cytosolic red emission at 5 uM incubated for 2 hrs by Hoechst-33342 staining based confocal microscopic analysis; assay type: ADME, cell-based; conditions: hct-116, 2 h
How it was run: (§5)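 Cells incubated with 5 μM for 2 h and washed before confocal imaging of intracellular red emission.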

HCT-116 [11] = test: Induction of apoptosis in human HCT-116 cells at 5 uM irradiated with 595 +/- 5 nanometer LED light for 2 hrs in presence of NaN3 by annexin V-FITC and PI staining based confocal microscopic analysis; assay type: functional, cell-based; how it was run: as §4
[12] = Fluorescence property of the compound in pH 7.4 PBS buffer assessed as fluorescence quantum yield by fluorescence spectrophotometric method; assay type: physicochemical
MDA-MB-231 [13] = test: Phototoxicity against human MDA-MB-231 cells assessed as reduction in cell viability irradiated with 595 and 630 nanometer LED light and further incubated for 24 hrs by MTT assay; assay type: functional, cell-based; conditions: dose 0.5-20 µM; how it was run: as §2
[14] = Drug uptake in human MDA-MB-231 cells assessed as cytosolic red emission at 5 uM incubated for 2 hrs by Hoechst-33342 staining based confocal microscopic analysis; assay type: ADME, cell-based; conditions: mda-mb-231, 2 h; how it was run: as §5
HCT-116 [15] = test: Induction of ROS generation in human HCT-116 cells at 5 uM irradiated with 595 +/- 5 nanometer LED light for 2 hr by DCFH2-DA staining based confocal microscopic analysis; assay type: functional, cell-based; how it was run: as §3
MDA-MB-231 [16] = test: Induction of ROS generation in human MDA-MB-231 cells at 5 uM incubated for 2 hr by DCFH2-DA staining based confocal microscopic analysis; assay type: cell-based; conditions: mda-mb-231, 2 h; how it was run: as §3
HCT-116 [17] = test: Induction of apoptosis in human HCT-116 cells assessed as increase in necrotic cells at 5 uM irradiated with 595 +/- 5 nanometer LED light for 2 hrs by annexin V-FITC and PI staining based confocal microscopic analysis; assay type: functional, cell-based; how it was run: as §4
MDA-MB-231 [18] = test: Cytotoxicity against human MDA-MB-231 cells assessed as reduction in cell viability at 0.5 to 20 uM incubated for 24 hrs by MTT assay; assay type: cell-based; conditions: mda-mb-231, 24 h, dose 0.5-20 µM
How it was run: (§6)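 Cells exposed to 0.5–20 μM for 24 h in the dark, then assessed by MTT for viability. Vehicle control included. Mean ± SD, n = 4.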

MDA-MB-231 [19] = test: Induction of ROS generation in human MDA-MB-231 cells at 5 uM irradiated with 595 +/- 5 nanometer LED light for 2 hr by DCFH2-DA staining based confocal microscopic analysis; assay type: functional, cell-based; how it was run: as §3
MDA-MB-231 [20] = test: Induction of apoptosis in human MDA-MB-231 cells assessed as increase in necrotic cells at 5 uM irradiated with 595 +/- 5 nanometer LED light for 2 hrs by annexin V-FITC and PI staining based confocal microscopic analysis; assay type: functional, cell-based; how it was run: as §4
HCT-116 [21] = test: Cytotoxicity against human HCT-116 cells assessed as reduction in cell viability at 0.5 to 20 uM incubated for 24 hrs by MTT assay; assay type: cell-based; conditions: hct-116, 24 h, dose 0.5-20 µM; how it was run: as §6
[22] = Photostability in pH 7.4 PBS buffer at 614/630 nanometer irradiated with 630 nanometer LED light for 2 hrs by measuring fluorescence peak; assay type: physicochemical; conditions: pH 7.4, 2 h; how it was run: as §1
[23] = Induction of singlet oxygen generation in pH 7.4 DMSO solution at 614 nanometer assessed as singlet oxygen quantum yield irradiated with 630 nanometer LED light; assay type: functional

- Stabilty [1]: Stable
- Drug uptake [10]: Active
- Activity [12]: 11%
- Drug uptake [14]: Active
- Stabilty [22]: Stable
SMILES: C[Si]1(C)C2=C(I)C(=O)C(I)=CC2=C(c2ccccc2C(=O)O)c2cc(I)c(O)c(I)c21
- inhibition (HCT-116 [2]): Dose-dependent effect
- Activity [3]: 45%
- Activity [4]: Active
- Activity [5]: Active
- Activity (HCT-116 [6]): Non-Toxic
- Activity (MDA-MB-231 [7]): inactive
- Activity [8]: Active
- Activity [9]: Active
- Activity (HCT-116 [11]): inactive
- inhibition (MDA-MB-231 [13]): Dose-dependent effect
- Activity (HCT-116 [15]): Active
- Activity (MDA-MB-231 [16]): Non-Toxic
- Activity (HCT-116 [17]): inactive
- Activity (MDA-MB-231 [18]): Non-Toxic
- Activity (MDA-MB-231 [19]): Active
- Activity (MDA-MB-231 [20]): inactive
- Activity (HCT-116 [21]): Non-Toxic
- Activity [23]: 30%
